Measured values taken from ChEMBL document CHEMBL5678806, “NMS-P937, an orally available, specific small-molecule polo-like kinase 1 inhibitor with antitumor activity in solid and hematologic malignancies” (Mol Cancer Ther, 2012).

Tests used:
[1] = target: Cyclin-dependent kinase 1/cyclin B1 (Homo sapiens, UniProt P06493); test: Inhibition of CDK1/CycB (unknown origin) in presence of [gamma-33P]ATP; type: protein-complex assay
[2] = Inhibition of PDGFR (unknown origin) in presence of [gamma-33P]ATP; design: species or system Homo sapiens
[3] = target: T1, Tyrosine-protein kinase SYK (Homo sapiens, UniProt P43405); test: Inhibition of SYK (unknown origin) in presence of [gamma-33P]ATP
[4] = target: Serine/threonine-protein kinase PLK3 (Homo sapiens) (UniProt Q9H4B4); test: Inhibition of PLK3 (unknown origin) at 10 micromol/L in presence of [gamma-33P]ATP relative to control; settings: dose 10.0 µmol/L
[5] = target: Homeodomain-interacting protein kinase 2 (Homo sapiens) (UniProt Q9H2X6); test: Inhibition of N-terminal His6-tagged recombinant human HIPK2 (165 to 564 residues) expressed in baculovirus infected Sf21 cells assessed as residual activity at 0.1 uM relative to control
[6] = target: Tyrosine-protein kinase Lyn (Homo sapiens, UniProt P07948); test: Inhibition of N-terminal his6-tagged recombinant full-length human Lyn expressed in Sf21 cells assessed as residual activity at 0.1 uM relative to control
[7] = target: Dual specificity mitogen-activated protein kinase kinase 1 (Homo sapiens) (UniProt Q02750); test: Inhibition of N-terminal GST and C-terminal His6-tagged recombinant full-length human MEK1 expressed in E. coli assessed as residual activity at 0.1 uM relative to control
[8] = target: cAMP-dependent protein kinase (PKA) (Homo sapiens) (UniProt P22694+P17612+P22612); test: Inhibition of recombinant human full-length PKA expressed in E.coli BL21 (DE3) pLysS cells assessed as residual activity at 0.1 uM relative to control
[9] = target: T1, Tyrosine-protein kinase SYK; test: Inhibition of N-terminal His6-tagged recombinant full-length human Syk expressed in baculovirus infected Sf21 cells assessed as residual activity at 0.1 uM relative to control
[10] = test system: Angiopoietin-1 receptor (Homo sapiens), Q02763 [R849W]; test: Inhibition of N-terminal His6-tagged recombinant human Tie2 (771 to end residues) R849W mutant expressed in baculovirus infected Sf21 cells assessed as residual activity at 0.1 uM relative to control
[11] = target: Tyrosine-protein kinase ABL2 (Mus musculus) (UniProt Q4JIM5); test: Inhibition of N-terminal His6-tagged recombinant mouse Arg (27 to end residues) expressed in Sf21 cells assessed as residual activity at 1 uM relative to control
[12] = target: Mitogen-activated protein kinase kinase kinase 5 (Homo sapiens) (UniProt Q99683); test: Inhibition of N-Terminal GST and C-terminal His6-tagged recombinant human ASK1 (649 to 946 residues) expressed in E. coli cell assessed as residual activity at 1 uM relative to control
[13] = target: Aurora kinase A (Homo sapiens) (UniProt O14965); test: Inhibition of N-terminal 6His-tagged recombinant full-length human Aurora-A expressed in Sf21 cells assessed as residual activity at 1 uM relative to control
[14] = target: Phosphorylase b kinase gamma catalytic chain, liver/testis isoform (Homo sapiens) (UniProt P15735); test: Inhibition of GST-tagged recombinant human PhKgamma2 (1 to 301 residues) expressed in E. coli assessed as residual activity at 1 uM relative to control
[15] = target: Angiopoietin-1 receptor (Homo sapiens) (UniProt Q02763); test: Inhibition of N-terminal His6-tagged recombinant human Tie2 (771 to end residues) expressed in baculovirus infected Sf21 cells assessed as residual activity at 1 uM relative to control
SW-403 = test: Antiproliferative activity against human SW403 cells assessed as inhibition of cell growth incubated for 72 hrs by cell-titer glo assay; type: functional, cell-based; settings: SW-403, 72 h
HCT-15 = test: Antiproliferative activity against human HCT-15 cells assessed as inhibition of cell growth incubated for 72 hrs by cell-titer glo assay; type: functional, cell-based; settings: HCT-15, 72 h
Summary of the method: (§1)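 Cells seeded at 10,000–30,000/cm² (adherent) or 100,000/mL (nonadherent) in medium with 10% fetal calf serum; after 24 h, treated in duplicate with serial dilutions for 72 h. Viable cell number read by CellTiter-Glo luminescence; IC50 from sigmoidal fit; at least two independent experiments.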

SK-MES-1 = test: Antiproliferative activity against human SK-MES-1 cells assessed as inhibition of cell growth incubated for 72 hrs by cell-titer glo assay; type: functional, cell-based; settings: SK-MES-1, 72 h
NCI-H23 = test: Antiproliferative activity against human NCI-H23 cells assessed as inhibition of cell growth incubated for 72 hrs by cell-titer glo assay; type: functional, cell-based; settings: NCI-H23, 72 h
Summary of the method: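 Cells from ATCC or ECACC, kept in supplier-recommended medium with 1% penicillin-streptomycin at 37°C, 5% CO₂. Seeded at 10,000–30,000/cm² (adherent) or 100,000/mL (nonadherent) in medium with 10% fetal calf serum. Dosed after 24 h in duplicate with serial dilutions. Viable cells read by CellTiter-Glo 72 h later. IC50 from sigmoidal fit. At least two independent experiments.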

1A9/ptx-22 = test: Antiproliferative activity against human 1A9/ptx-22 cells assessed as inhibition of cell growth incubated for 72 hrs by cell-titer glo assay; type: functional, cell-based; settings: 1A9/ptx-22, 72 h
Summary of the method: (§2)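 Cells seeded 10,000–30,000/cm² (adherent) or 100,000/mL (suspension) in medium with 10% fetal calf serum; after 24 h treated in duplicate with serial dilutions for 72 h. Viable cells read by CellTiter-Glo luminescence; IC50 from sigmoidal fit; at least two independent experiments.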

LNCaP = test: Antiproliferative activity against human LNCaP cells assessed as inhibition of cell growth incubated for 72 hrs by cell-titer glo assay; type: functional, cell-based; summary of the method: as §1
M14 = test: Antiproliferative activity against human M14 cells assessed as inhibition of cell growth incubated for 72 hrs by cell-titer glo assay; type: functional, cell-based; settings: M14, 72 h; summary of the method: as §1
697 = test: Antiproliferative activity against human 697 cells assessed as inhibition of cell growth incubated for 72 hrs by cell-titer glo assay; type: functional, cell-based; settings: Homo sapiens, 697, 72 h; summary of the method: as §2
SR = test: Antiproliferative activity against human SR cells assessed as inhibition of cell growth incubated for 72 hrs by cell-titer glo assay; type: functional, cell-based
SU-DHL-1 = test: Antiproliferative activity against human SU-DHL-1 cells assessed as inhibition of cell growth incubated for 72 hrs by cell-titer glo assay; type: functional, cell-based; settings: SU-DHL-1, 72 h
[16] = Antiproliferative activity against human adriamycin-resistant RPMI-8226-ADR cells assessed as inhibition of cell growth incubated for 72 hrs by cell-titer glo assay; type: functional, cell-based
[17] = Volume of distribution at steady state in Sprague-Dawley rat at 10 mg/kg, iv by LC-MS analysis; type: ADME, organism-based; settings: in vivo, read-out: Vdss
[18] = Half-life in Beagle dog at 5 mg/kg, iv by LC-MS analysis; type: ADME, organism-based, Canis lupus familiaris; settings: in vivo
[19] = AUC in male cynomolgus monkey at 5 mg/kg, po by LC-MS analysis; type: ADME, organism-based, Macaca fascicularis; settings: in vivo
[20] = Tmax in Beagle dog at 5 mg/kg, po by LC-MS analysis; type: ADME, organism-based, Canis lupus familiaris; settings: in vivo

Chain of Angiopoietin-1 receptor (Homo sapiens) (Q02763 whole entry): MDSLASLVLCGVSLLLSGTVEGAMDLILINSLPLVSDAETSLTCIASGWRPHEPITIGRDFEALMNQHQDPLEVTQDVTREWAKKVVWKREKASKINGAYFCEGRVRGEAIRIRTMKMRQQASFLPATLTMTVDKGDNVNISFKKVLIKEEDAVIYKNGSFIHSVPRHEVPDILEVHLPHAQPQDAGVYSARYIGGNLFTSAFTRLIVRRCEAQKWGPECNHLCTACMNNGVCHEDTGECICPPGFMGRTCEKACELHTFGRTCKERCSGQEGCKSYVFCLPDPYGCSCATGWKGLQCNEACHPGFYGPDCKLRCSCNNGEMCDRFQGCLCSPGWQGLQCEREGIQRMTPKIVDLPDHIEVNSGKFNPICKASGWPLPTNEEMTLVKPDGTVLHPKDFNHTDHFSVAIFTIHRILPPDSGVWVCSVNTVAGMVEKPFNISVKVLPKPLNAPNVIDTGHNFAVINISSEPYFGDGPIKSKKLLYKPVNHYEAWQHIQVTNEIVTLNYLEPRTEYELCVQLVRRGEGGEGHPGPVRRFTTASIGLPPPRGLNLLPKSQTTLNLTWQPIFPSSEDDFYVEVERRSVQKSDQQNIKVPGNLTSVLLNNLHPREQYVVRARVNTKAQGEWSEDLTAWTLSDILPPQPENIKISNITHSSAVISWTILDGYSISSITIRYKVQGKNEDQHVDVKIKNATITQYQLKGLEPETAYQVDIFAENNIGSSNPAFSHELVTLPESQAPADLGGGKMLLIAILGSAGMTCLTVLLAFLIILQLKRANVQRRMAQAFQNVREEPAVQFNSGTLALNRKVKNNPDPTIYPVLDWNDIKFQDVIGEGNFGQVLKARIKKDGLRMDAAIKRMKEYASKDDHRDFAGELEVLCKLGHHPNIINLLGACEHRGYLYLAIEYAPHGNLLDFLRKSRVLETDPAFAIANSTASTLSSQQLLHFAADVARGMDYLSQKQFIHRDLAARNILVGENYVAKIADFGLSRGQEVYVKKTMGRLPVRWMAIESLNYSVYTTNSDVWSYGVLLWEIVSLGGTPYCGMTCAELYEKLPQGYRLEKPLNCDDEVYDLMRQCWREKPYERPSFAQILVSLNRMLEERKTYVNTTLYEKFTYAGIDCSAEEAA
Chain of Tyrosine-protein kinase ABL2 (Mus musculus) (Q4JIM5 whole entry, the tested form may be a part): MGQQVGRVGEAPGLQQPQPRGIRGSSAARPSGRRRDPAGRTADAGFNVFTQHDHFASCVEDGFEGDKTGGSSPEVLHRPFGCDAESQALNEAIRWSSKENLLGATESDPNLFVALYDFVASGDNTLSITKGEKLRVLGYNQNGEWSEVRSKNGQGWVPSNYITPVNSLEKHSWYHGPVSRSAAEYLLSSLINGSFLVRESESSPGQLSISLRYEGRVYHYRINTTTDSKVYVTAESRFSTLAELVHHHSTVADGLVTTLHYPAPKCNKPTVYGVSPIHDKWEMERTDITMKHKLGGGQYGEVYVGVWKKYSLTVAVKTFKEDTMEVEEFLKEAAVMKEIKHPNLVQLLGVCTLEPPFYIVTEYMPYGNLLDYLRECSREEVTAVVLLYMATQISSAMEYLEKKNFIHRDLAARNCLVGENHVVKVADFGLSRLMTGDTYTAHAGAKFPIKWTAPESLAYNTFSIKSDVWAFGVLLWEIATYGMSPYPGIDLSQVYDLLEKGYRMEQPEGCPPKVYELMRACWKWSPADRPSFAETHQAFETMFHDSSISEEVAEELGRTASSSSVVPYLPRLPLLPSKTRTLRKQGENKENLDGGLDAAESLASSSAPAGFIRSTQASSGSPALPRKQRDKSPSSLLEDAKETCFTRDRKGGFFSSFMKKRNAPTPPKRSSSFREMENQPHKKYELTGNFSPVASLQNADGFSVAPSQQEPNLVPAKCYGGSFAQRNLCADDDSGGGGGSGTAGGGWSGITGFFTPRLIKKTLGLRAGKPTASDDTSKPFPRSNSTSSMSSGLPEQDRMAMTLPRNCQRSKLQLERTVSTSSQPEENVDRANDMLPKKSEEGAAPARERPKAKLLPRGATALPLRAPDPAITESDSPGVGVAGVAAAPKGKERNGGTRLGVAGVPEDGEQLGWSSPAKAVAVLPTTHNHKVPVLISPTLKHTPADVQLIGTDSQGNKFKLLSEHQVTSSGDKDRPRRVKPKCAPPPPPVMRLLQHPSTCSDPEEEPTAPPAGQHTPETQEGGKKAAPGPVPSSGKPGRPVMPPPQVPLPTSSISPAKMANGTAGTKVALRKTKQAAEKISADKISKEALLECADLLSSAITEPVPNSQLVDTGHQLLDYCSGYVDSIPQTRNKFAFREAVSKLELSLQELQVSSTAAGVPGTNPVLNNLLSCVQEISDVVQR
Chain of Phosphorylase b kinase gamma catalytic chain, liver/testis isoform (Homo sapiens) (P15735 whole entry, the tested form may be a part, canonical isoform): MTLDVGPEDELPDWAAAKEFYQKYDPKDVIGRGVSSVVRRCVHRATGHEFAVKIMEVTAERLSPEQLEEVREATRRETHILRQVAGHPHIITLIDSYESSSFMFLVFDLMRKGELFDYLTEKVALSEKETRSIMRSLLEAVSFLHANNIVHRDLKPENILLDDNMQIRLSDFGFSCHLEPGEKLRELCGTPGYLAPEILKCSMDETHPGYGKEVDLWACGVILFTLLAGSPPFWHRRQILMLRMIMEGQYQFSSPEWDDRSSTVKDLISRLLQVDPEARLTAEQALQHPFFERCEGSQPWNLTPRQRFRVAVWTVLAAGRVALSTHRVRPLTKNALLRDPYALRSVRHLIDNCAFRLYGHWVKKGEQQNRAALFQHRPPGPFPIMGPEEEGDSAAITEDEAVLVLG
Chain of Angiopoietin-1 receptor (Homo sapiens), Q02763 [R849W] (Q02763 whole entry R849W): as the sequence (Q02763 whole entry) above, with R849W counted along it
Chain of Homeodomain-interacting protein kinase 2 (Homo sapiens) (Q9H2X6 whole entry, looked up, the tested form may be a part): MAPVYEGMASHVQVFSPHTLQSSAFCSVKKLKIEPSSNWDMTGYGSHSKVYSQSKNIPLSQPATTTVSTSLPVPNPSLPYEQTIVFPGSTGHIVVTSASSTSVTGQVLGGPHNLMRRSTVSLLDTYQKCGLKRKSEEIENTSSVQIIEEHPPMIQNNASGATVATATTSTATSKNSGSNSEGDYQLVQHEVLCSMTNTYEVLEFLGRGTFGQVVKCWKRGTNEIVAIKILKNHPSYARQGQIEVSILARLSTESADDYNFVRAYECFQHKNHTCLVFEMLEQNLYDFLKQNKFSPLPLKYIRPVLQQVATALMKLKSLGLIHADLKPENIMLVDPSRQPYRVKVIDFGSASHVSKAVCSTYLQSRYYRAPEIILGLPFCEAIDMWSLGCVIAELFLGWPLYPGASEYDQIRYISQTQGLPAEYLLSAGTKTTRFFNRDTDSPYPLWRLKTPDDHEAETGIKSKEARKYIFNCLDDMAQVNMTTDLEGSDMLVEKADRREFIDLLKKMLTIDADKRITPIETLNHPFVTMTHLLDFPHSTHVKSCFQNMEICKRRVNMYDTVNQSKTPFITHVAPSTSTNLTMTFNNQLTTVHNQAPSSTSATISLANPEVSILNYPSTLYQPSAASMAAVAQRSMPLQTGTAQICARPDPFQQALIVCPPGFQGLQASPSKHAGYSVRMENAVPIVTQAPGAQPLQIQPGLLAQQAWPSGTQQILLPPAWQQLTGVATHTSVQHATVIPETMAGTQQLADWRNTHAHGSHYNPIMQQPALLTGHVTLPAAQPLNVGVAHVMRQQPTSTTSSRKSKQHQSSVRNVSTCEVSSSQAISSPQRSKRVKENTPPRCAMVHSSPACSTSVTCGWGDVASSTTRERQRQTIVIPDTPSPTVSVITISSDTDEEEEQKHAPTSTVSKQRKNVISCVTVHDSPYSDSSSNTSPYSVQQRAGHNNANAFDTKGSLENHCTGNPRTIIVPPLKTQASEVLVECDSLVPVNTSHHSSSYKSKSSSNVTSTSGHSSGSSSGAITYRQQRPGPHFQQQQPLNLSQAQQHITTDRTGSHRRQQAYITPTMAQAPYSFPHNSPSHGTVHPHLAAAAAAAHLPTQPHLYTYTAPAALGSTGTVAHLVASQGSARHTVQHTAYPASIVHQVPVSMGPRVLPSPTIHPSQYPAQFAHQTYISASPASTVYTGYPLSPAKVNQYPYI
Chain of Aurora kinase A (Homo sapiens) (O14965 whole entry, the tested form may be a part, canonical isoform): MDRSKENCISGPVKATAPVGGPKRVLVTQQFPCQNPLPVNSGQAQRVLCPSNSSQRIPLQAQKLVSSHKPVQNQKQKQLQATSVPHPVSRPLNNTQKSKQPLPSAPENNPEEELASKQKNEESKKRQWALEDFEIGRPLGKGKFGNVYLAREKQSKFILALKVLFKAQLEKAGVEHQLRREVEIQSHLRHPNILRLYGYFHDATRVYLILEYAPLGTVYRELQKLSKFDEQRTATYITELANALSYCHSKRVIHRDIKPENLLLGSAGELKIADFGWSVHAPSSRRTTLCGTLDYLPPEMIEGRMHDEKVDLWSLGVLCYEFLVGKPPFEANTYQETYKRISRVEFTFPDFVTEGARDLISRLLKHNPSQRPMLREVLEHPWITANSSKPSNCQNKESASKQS
Chain of Tyrosine-protein kinase Lyn (P07948 2-512 limits assumed): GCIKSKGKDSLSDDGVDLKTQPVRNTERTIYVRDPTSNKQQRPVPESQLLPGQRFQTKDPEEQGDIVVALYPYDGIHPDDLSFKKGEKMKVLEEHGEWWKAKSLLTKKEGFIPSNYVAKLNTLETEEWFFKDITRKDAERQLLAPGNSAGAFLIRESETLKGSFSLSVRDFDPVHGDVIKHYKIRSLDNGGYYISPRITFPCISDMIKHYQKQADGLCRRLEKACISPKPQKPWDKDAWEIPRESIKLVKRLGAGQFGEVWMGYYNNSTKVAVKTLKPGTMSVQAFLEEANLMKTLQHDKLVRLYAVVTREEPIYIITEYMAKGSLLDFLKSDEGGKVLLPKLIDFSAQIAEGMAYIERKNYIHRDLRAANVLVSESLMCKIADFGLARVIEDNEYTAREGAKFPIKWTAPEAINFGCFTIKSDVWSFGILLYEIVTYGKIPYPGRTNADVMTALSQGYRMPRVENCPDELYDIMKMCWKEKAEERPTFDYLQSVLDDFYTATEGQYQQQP

In the case of `CN1CCN(c2ccc(OC(F)(F)F)c(Nc3ncc4c(n3)-c3c(c(C(N)=O)nn3CCO)CC4)c2)CC1` [ONVANSERTIB], the IC50 [1] is reported as over 10 µM, the IC50 [2] is reported as over 10 µM and the IC50 [3] is reported as over 10 µM. The inhibition [4] was 40.2%, the Activity [5] was 118% and the Activity [6] was 156%. It also gave an Activity [7] of 113%, an Activity [8] of 141% and an Activity [9] of 96%. For the same molecule, the Activity [10] was 74%, the Activity [11] was 85% and the Activity [12] was 125%. The Activity [13] was 113%, the Activity [14] was 88% and the Activity [15] was 114%. It also gave an IC50 (SW-403) of 46 nM, an IC50 (HCT-15) of 156 nM and an IC50 (SK-MES-1) of 367 nM. It also gave an IC50 (NCI-H23) of 56 nM, an IC50 (1A9/ptx-22) of 65 nM and an IC50 (LNCaP) of 82 nM. It also gave an IC50 (M14) of 67 nM, an IC50 697 of 26 nM and an IC50 (SR) of 47 nM. It also gave an IC50 (SU-DHL-1) of 96 nM, an IC50 [16] of 1310 nM and a Vd [17] of 2.8 L/kg. The half-life [18] was 234 min, the AUC [19] was 14.8 µM·h and the Tmax [20] was 1.2 h.
